Activity calls are given as the source filed them. The calls are words filed in the database; no cut-off is given here.
Tests used:
[1] = Cytotoxicity against human WI38 cells assessed as inhibition of cell proliferation at 100 uM after 48 hrs by CellTiter-Glo assay relative to control; format: cell-based, WI-38
Procedure, shortened: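 WI-38 proliferation measured over 48 h with compound at 100 μM; percent inhibition reported.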

[2] = Cytotoxicity against HEK293 cells assessed as inhibition of cell proliferation at 100 uM after 96 hrs by CellTiter-Glo assay relative to control; format: cell-based; conditions: human
Procedure, shortened: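 HEK-293 proliferation measured over 96 h with compound at 100 μM; percent inhibition reported.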

[3] = target: T1, Pantothenate kinase, putative (Plasmodium falciparum (isolate 3D7)) (UniProt Q8ILP4); assay: Inhibition of pantothenate kinase in Plasmodium falciparum 3D7 trophozoites at 100 uM using [14C]pantothenate as substrate after 15 to 60 mins by TopCount scintillation counting method relative to control
T1 sequence (whole entry): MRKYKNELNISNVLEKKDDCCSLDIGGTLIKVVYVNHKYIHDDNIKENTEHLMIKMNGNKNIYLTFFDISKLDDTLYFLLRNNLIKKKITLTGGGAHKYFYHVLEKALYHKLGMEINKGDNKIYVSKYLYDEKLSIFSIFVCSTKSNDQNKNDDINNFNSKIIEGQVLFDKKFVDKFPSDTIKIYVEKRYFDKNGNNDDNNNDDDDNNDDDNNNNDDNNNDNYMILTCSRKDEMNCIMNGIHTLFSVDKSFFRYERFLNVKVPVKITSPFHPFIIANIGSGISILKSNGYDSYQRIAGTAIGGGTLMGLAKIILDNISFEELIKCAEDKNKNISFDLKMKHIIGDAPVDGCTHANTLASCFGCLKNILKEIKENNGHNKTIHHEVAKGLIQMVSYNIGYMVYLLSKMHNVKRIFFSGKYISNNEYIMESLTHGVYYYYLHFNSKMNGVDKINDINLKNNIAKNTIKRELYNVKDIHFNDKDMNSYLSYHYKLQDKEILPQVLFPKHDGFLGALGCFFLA
Procedure, shortened: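 [14C]Pantothenate phosphorylation by PanK in P. falciparum lysate with compound at 100 μM. Pantothenate was 1.8 μM for R-compounds and 1 μM for S-compounds. Incubation period was pre-set within the linear range; percent inhibition versus DMSO-only controls. 3–8 experiments in duplicate, SEM.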

Plasmodium falciparum [4] = assay: Antimalarial activity against Plasmodium falciparum 3D7 infected in human erythrocytes after 96 hrs in presence of 1 uM pantothenate by SYBR green fluorescence-based method; format: functional, organism-based; conditions: 3D7, 96 h
Procedure, shortened: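 Blood-stage parasites cultured 96 h in medium with 1 μM pantothenate across a range of compound concentrations; IC50 is the concentration giving 50% inhibition of proliferation. Each experiment run in triplicate, 2–7 independent experiments; mean ± range/2 (n = 2) or SEM (n = 3–7).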

[5] = Selectivity index, ratio of cytotoxic concentration for HEK293 cells to IC50 for Plasmodium falciparum 3D7 infected in human erythrocytes in presence of 1 uM pantothenate; format: toxicity, cell-based; conditions: read-out: Selectivity Index
Plasmodium falciparum [6] = assay: Ratio of IC50 for Plasmodium falciparum 3D7 infected in human erythrocytes in presence of 100 uM pantothenate to IC50 for Plasmodium falciparum 3D7 infected in human erythrocytes in presence of 1 uM pantothenate; format: functional
Procedure, shortened: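 Paired 96 h proliferation assays with parasites in medium containing 100 μM versus 1 μM pantothenate. Fold-increase = IC50 at 100 μM pantothenate divided by IC50 at 1 μM. Two independent experiments in triplicate; error is range/2.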

[7] = target: T1, Pantothenate kinase, putative (Plasmodium falciparum (isolate 3D7)); assay: Inhibition of pantothenate kinase in Plasmodium falciparum 3D7 trophozoites at 1 to 100 uM using [14C]pantothenate as substrate after 15 mins by TopCount scintillation counting method
Procedure, shortened: (§1)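 PanK activity in P. falciparum lysate with 1.8 μM [14C]pantothenate and increasing compound concentrations, 15 min incubation within the linear range. Percent inhibition from [14C]pantothenate phosphorylated versus no compound. 2–5 experiments in duplicate; mean ± range/2 or SEM.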

[8] = Selectivity index, ratio of cytotoxic concentration for human WI38 cells to IC50 for Plasmodium falciparum 3D7 infected in human erythrocytes in presence of 1 uM pantothenate; format: toxicity, cell-based; conditions: read-out: Selectivity Index
[9] = Cysteine reactivity at pH 7.4 after 15 mins by 1H NMR analysis; format: physicochemical; conditions: pH 7.4, 0.25 h
Procedure, shortened: (§2)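 Compound mixed with glutathione or L-cysteine at pH 7.4 and monitored by NMR for 2 h. The first spectrum was acquired 15 min after mixing. N-ethylmaleimide served as a reactive Michael acceptor reference.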

[10] = Drug metabolism in human erythrocytes infected with Plasmodium falciparum 3D7 trophozoites assessed as esterase-mediated compound hydrolysis at 1 mM after 3 hrs by 1H-13C-HSQC NMR analysis; format: ADME, cell-based; conditions: 1000 µM
Procedure, shortened: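 Infected erythrocytes (>95% parasitemia) incubated 3 h with 13C3-labelled or unlabelled compound. Metabolites were extracted from about 2 × 10^8 parasites and analysed by 1H-13C HSQC in D2O with 200 μM TSP as shift reference. Two independent experiments.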

[11] = target: T2, Pantothenate kinase, putative (Plasmodium falciparum (isolate 3D7), UniProt Q8ILP4); assay: Inhibition of pantothenate kinase in Plasmodium falciparum 3D7 trophozoites using [14C]pantothenate as substrate after 15 mins by TopCount scintillation counting method; procedure, shortened: as §1
T2 sequence (Q8ILP4 whole entry): T1 sequence (whole entry)

[12] = Cysteine reactivity at pH 7.4 after 2 hrs by 1H NMR analysis; format: physicochemical; conditions: pH 7.4, 2 h; procedure, shortened: as §2
Plasmodium falciparum [13] = assay: Antimalarial activity against blood stage of Plasmodium falciparum in presence of pantothenate by [3H]hypoxanthine incorporation assay; format: functional, organism-based

SMILES | inhibition [3] | IC50 (Plasmodium falciparum [4]) [µM] | inhibition at 48 h, 100 µM [1] [%] | inhibition at 96 h, 100 µM [2] [%] | Ratio IC50 (Plasmodium falciparum [6]) | further results
CC(C)(C)OC(=O)/C=C\NC(=O)[C@@H](O)C(C)(C)CO | < 25% | > 100 | 26 | -11 | – | –
CC(C)(CO)[C@H](O)C(=O)N/C=C/C(=O)OCc1ccccc1 | < 25% | > 100 | 19 | -6 | – | –
CCN1C(=O)C=CC1=O [N-ETHYLMALEIMIDE] | – | – | – | – | – | Drug metabolism [9]: Metabolite_Detected
CC(C)(C)OC(=O)/C=C/NC(=O)[C@H](O)C(C)(C)CO | > 90% | 42 | 0 | -1 | 3.1 | selectivity ratio [5]: > 2; inhibition [7]: Active; selectivity ratio [8]: > 2
COC(=O)/C=C\NC(=O)[C@H](O)C(C)(C)CO | < 25% | > 200 | – | – | – | –
CC(C)(CO)[C@@H](O)C(=O)N/C=C\C(=O)OCc1ccccc1 | < 25% | 89 | 4 | 7 | 0.9 | –
CCOC(=O)/C=C/NC(=O)c1ccccc1 | inactive | 158 | – | – | 1 | –
CC(C)(CO)[C@H](O)C(=O)N/C=C\C(=O)OCc1ccccc1 | < 25% | > 100 | -2 | -7 | – | –
CCOC(=O)/C=C\NC(=O)[C@@H](O)C(C)(C)CO | < 25% | > 100 | -6 | -6 | – | –
CC(C)(CO)[C@@H](O)C(=O)N/[13CH]=[13CH]/[13C](=O)OCc1ccccc1 | – | – | – | – | – | Drug metabolism [10]: Metabolite_Notdetected
CC(C)(CO)[C@@H](O)C(=O)N/C=C/C(=O)OCc1ccccc1 | > 90% | 13 | 19 | 5 | >7.7 | selectivity ratio [5]: > 8; selectivity ratio [8]: > 8; IC50 [11]: 0.14 µM; Drug metabolism [12]: Metabolite_Notdetected
CC(C)(CO)[C@@H](O)C(=O)N/[13CH]=[13CH]/[13C](=O)O | – | – | – | – | – | Drug metabolism [10]: Metabolite_Detected
CC(C)(CO)[C@@H](O)C(=O)N/C=C\C(=O)O | < 25% | > 200 | – | – | – | –
CC(C)(C)OC(=O)/C=C/NC(=O)[C@@H](O)C(C)(C)CO | < 25% | > 100 | 14 | -8 | – | –
CC(C)(C)OC(=O)/C=C\NC(=O)[C@H](O)C(C)(C)CO | < 25% | 39 | -14 | -9 | 1 | –
CCOC(=O)/C(C)=C/NC(=O)[C@@H]1OC(C)(C)OCC1(C)C | inactive | 93 | – | – | 1 | –
CCOC(=O)/C=C/N1CCCCCC1=O | inactive | 181 | – | – | 0.9 | –
CC(C)(CO)[C@H](O)C(=O)N/C=C\C(=O)O | < 25% | > 100 | -19 | -11 | – | –
CCOC(=O)/C=C/N1CCCCCCCC1=O | inactive | 61 | – | – | 1.4 | –
CCOC(=O)/C(C)=C/NC(=O)[C@H](O)C(C)(C)CO | Active | > 200 | – | – | – | inhibition [7]: inactive

More lines, main results first:

inhibition [3] | IC50 (Plasmodium falciparum [4]) [µM] | SMILES | inhibition at 48 h, 100 µM [1] [%] | inhibition at 96 h, 100 µM [2] [%] | Ratio IC50 (Plasmodium falciparum [6]) | further results
< 25% | > 100 | COC(=O)/C=C\NC(=O)[C@@H](O)C(C)(C)CO | -20 | -12 | – | –
> 90% | 159 | CCOC(=O)/C=C/NC(=O)[C@H](O)C(C)(C)CO | 36 | -5 | >1.3 | selectivity ratio [5]: > 0.6; inhibition [7]: Active; selectivity ratio [8]: > 0.6
inactive | 120 | CCOC(=O)/C(C)=C/NC(=O)c1ccccc1 | – | – | 1 | –
> 90% | > 200 | COC(=O)/C=C/NC(=O)[C@H](O)C(C)(C)CO | 4 | 0 | – | inhibition [7]: Active
inactive | 93 | CCOC(=O)/C=C/N1CCCCCCC1=O | – | – | 1 | –
< 25% | > 100 | CC(C)(CO)[C@H](O)C(=O)N/C=C/C(=O)O | 17 | -10 | – | –
< 25% | > 100 | COC(=O)/C=C/NC(=O)[C@@H](O)C(C)(C)CO | -18 | -2 | – | –
inactive | > 200 | CCOC(=O)/C=C/NC(=O)c1cccnc1 | – | – | – | –
inactive | 144 | CCOC(=O)/C=C/NC(=O)[C@@H]1OC(C)(C)OCC1(C)C | – | – | 0.9 | –
< 25% | > 200 | CCOC(=O)/C=C\NC(=O)[C@H](O)C(C)(C)CO | 1 | -6 | – | –
< 25% | > 100 | CCOC(=O)/C=C/NC(=O)[C@@H](O)C(C)(C)CO | -6 | -9 | – | –
87% | 36 | CC(C)(CO)[C@@H](O)C(=O)N/C=C/C(=O)O | -23 | -17 | >2.8 | selectivity ratio [5]: > 3; selectivity ratio [8]: > 3; IC50 (Plasmodium falciparum [13]): 39 µM; IC50 [11]: 14 µM; Drug metabolism [12]: Metabolite_Notdetected

Source: ChEMBL document CHEMBL4138249, “Structure-activity analysis of CJ-15,801 analogues that interact with Plasmodium falciparum pantothenate kinase and inhibit parasite proliferation” (Eur J Med Chem, 2018)
